SENP8 block-1: blocks human SENP8 cleavage of Nedd8 substrate | Q96LD8 | 360,000 compounds, 0.64% hits | inhibition, % at 20 µM | recombinant SENP8, Nedd8 substrate fluorescence | AID 602440; in the data active means inhibition mostly above about 40%, no sharp cut-off; inactive means mostly below about 27%
SENP6 inh: inhibitors of human SENP6 protease; 330,000 compounds, 1.8% hits; Recombinant SENP6 catalytic domain, aminoluciferin luminescence; inhibition, % at 10 µM; Q9GZR1;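 active means inhibition above about 50% at the single tested dose, limit read from the data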;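 further: plate controls were DMSO wells with enzyme for no effect and DMSO wells lacking enzyme for full effect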
Target sequence (Q9GZR1 628-1112 limits assumed): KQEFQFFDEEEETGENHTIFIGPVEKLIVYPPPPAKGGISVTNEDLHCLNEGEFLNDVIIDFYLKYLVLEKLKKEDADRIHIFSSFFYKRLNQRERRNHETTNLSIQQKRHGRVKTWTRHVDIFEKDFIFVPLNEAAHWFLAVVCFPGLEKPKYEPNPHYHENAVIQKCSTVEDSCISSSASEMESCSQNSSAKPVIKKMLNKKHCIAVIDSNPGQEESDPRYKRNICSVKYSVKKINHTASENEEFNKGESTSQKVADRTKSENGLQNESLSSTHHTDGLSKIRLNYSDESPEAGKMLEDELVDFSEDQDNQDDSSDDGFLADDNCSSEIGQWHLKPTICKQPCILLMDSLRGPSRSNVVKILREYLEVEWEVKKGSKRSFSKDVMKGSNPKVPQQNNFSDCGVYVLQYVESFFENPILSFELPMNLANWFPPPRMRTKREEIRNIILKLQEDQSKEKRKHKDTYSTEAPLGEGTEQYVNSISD
UBC13 polyUb: blocks human UBC13 polyubiquitin chain formation; 330,000 compounds, 0.47% hits; AID 485273; inhibition, % at 20 µM; TR-FRET; P61088; in the data active means inhibition above about 45%, passing the limit was not always enough
Target sequence (P61088 whole entry, looked up): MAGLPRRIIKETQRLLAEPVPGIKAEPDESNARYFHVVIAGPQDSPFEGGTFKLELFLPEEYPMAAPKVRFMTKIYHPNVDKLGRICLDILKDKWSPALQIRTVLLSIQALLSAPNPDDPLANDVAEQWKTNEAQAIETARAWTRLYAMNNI
SENP8 block-2: SENP8 protease inhibition; AID 2540; 330,000 compounds, 1.2% hits; Q96LD8; inhibition, % at 10 µM; purified SENP8, Z-RLRGG-aminoluciferin cleavage, luminescence; in the data active means inhibition above about 50%
Apaf1 inhib: inhibitors of human Apaf-1 apoptosome; O14727; 330,000 compounds, 0.71% hits; reconstituted apoptosome caspase-3 activity, DEVD-Rh110 fluorescence; AID 489030; inhibition, % at 20 µM; active means inhibition of at least 40% at 20 µM;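 further: plate controls were DMSO wells for no effect and DEVD-CHO caspase inhibitor wells for full effect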
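Assay system – apoptosome proteins · Medium – Hepes buffer, pH 7.5 · Also added – cytochrome c with DEVD-Rh110 · Timing – 30 min compound preincubation, 50 min activation, room temperature · Detection – Rh110 fluorescence, excitation 480 nm, emission 540 nm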
SENP7 block: blocks the human protease SENP7 | recombinant SENP7, Z-RLRGG-aminoluciferin luminescence, 40 min | inhibition, % at 5 µM | Q9BQF6 | 330,000 compounds, 1.5% hits;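 active means inhibition above about 50% at the single test dose, limit read from the data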;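 further: plate controls were DMSO with enzyme for no effect and no enzyme buffer wells for full effect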
* hit, by the source's call; i = inactive; nt = no result given. Rows were chosen to be rich in hits. Some 3% of all compounds tested hit in one or more screens of this group.

SMILES | SENP8 block-1 | SENP6 inh | UBC13 polyUb | SENP8 block-2 | Apaf1 inhib | SENP7 block
Cc1cccc2nc(COc3ccc(-c4ccccc4)cc3)cn12 | nt | 94.2* | 1.5 | 91.9* | 16.8 | 95.3*
Cc1ccc2nc(-c3cc(-c4ccccc4)no3)cn2c1 | -233.1 | 44.4 | 5.2 | 32.4 | -16.7 | 89.7*
COCCNc1nc(-c2ccccc2CO)c2sc(-c3ccccc3)cc2n1 | -384.0 | nt | nt | nt | nt | nt
O=C1O/C(=C/c2ccccc2)c2ccccc21 | -29.3 | 58.9* | -2.8 | 21.6 | 12.1 | 27.2
CCC(C)N(C(=O)COc1ccc(Cl)c2cccnc12)C1CCS(=O)(=O)C1 (stereo not given) | i | -8.1 | 55.3* | -7.0 | 5.7 | 5.2
COc1cc2c(c(Br)c1N)-c1cc(Br)c(N)cc1C2=O | 32.4 | nt | nt | nt | nt | nt
CCOC(=O)c1c2c(n(Cc3ccccc3)c1C)C(=O)C(=O)c1ccccc1-2 | 100.2* | nt | nt | nt | nt | nt
Cc1nc(N/N=C/c2ccc(Br)cc2)cc(N2CCOCC2)n1 | 2.6 | -11.3 | 7.5 | -20.8 | 1.3 | -2.9
Fc1ccc(-c2nc(-c3cccs3)no2)cc1 | 14.7 | 94.8* | 15.4 | 86.4* | -17.0 | 94.2*
O=C(N/N=C/c1ccc2nccnc2c1)c1ccc(Br)cc1 | -17.5 | -2.9 | -5.4 | 0.0 | -5.1 | -3.2
O=C(CN1C(=O)/C(=C/c2ccco2)SC1=S)NC1CCS(=O)(=O)C1 (stereo not given) | 40.9* | 7.0 | -13.2 | -3.7 | 10.7 | -1.6
OC(c1ccc(F)cc1)c1ncc(-c2ccc3ccccc3c2)[nH]1 (stereo not given) | -173.1 | nt | nt | nt | nt | nt
COc1cc(/C=C2/C(=O)NN(c3cccc(C)c3)C2=O)cc([N+](=O)[O-])c1O | 48.4* | 13.5 | -139.8 | 2.1 | 7.0 | 5.4
CCc1nc2c(OCc3ccc(Cl)cc3)cccn2c1N(C)C(=O)c1ccc(C)cc1 | 22.4 | nt | nt | nt | nt | nt
COC(=O)c1ccc2nc(-c3ccc(OC)c(OC)c3)c(Cc3cccc(F)c3)n2c1 | -385.3 | nt | nt | nt | nt | nt
CCCS(=O)(=O)NC(=O)C1(C)CCN(C(=O)Cc2cccc3ccccc23)C1 (stereo not given) | 9.6 | nt | nt | nt | nt | nt
Cc1ccc(/C=C2\CCC(C3CCCC3)C2=O)cc1 (stereo not given) | 6.8 | 88.9* | -10.0 | 40.4 | 6.7 | 75.1*
O=S1(=O)CC(N2CCCCC2)CN1Cc1cn(Cc2cccc(Cl)c2)nn1 (stereo not given) | 1.1 | nt | nt | nt | nt | nt
Cc1ccc(O)c(N=NC2=C(O)CC(C)(C)CC2=O)c1 | 42.1* | -19.2 | -105.3 | -3.3 | 2.4 | -4.4
COc1cc(C=CC(=O)N2CCN(CC(=O)N3CCCC3)CC2)cc(OC)c1OC | -136.8 | nt | nt | nt | nt | nt
O=c1cc(-c2ccccc2)oc2ccc3ccccc3c12 | 6.9 | nt | nt | nt | nt | nt
Cn1nc(-c2ccc(Cl)cc2)nc2c(=O)n(C)c(=O)nc1-2 | nt | 97.9* | -120.7 | 97.9* | 99.0* | 97.8*
COc1ccc(-c2cc(-c3cc(OC)ccc3O)[nH]n2)cc1 | -14.5 | -1.7 | 16.1 | 26.1 | 18.0 | 45.3
N#CC1=C2SCN(Cc3ccco3)CN2C(=O)CC1c1c(F)cccc1Cl (stereo not given) | 36.0* | -0.3 | -8.7 | 11.5 | 3.1 | 6.4
CC1=C(C(=O)N(C(C)C)C(C)C)CC(CC(=O)NCC2CCCCC2)C(=O)N1Cc1ccc(C(C)(C)C)cc1 (stereo not given) | -0.9 | nt | nt | nt | nt | nt
SMILES | SENP8 block-1 | SENP6 inh | UBC13 polyUb | SENP8 block-2 | Apaf1 inhib | SENP7 block
CCOC(=O)[C@]12CCCC=C1N(Cc1ccccc1)C(=O)[C@H](CC(=O)N1CCN(C(=O)c3ccco3)CC1)C2 | 26.4 | nt | nt | nt | nt | nt
Cc1cc(C)n2[nH]c(=O)c(N=Nc3cccc(Cl)c3)c2n1 | 47.9* | -10.2 | -69.7 | 3.9 | 8.7 | 1.0
CCCCCCCCCCCCCCCC[n+]1cccc2ccccc21 | -41.0 | -17.2 | 102.1* | 3.2 | 91.1* | 7.0
CC(=O)Nc1ccc(Nc2nc(-c3sc(NC(C)=O)nc3C)cs2)cc1 | -318.6 | -16.2 | -2.2 | -0.2 | -3.1 | 5.3
CC(C)(C)c1cc(NC(=O)C2(C)CCN2C(=O)C2(c3ccccc3)CCCC2)no1 (stereo not given) | 29.6 | nt | nt | nt | nt | nt
CC(C)CNC(=O)C1(C)CCCN1C(=O)c1cccnc1 (stereo not given) | 6.4 | nt | nt | nt | nt | nt
COc1ccc(C(=O)N(CCc2ccccc2)Cc2ccccc2)cc1S(=O)(=O)N1CCOCC1 | 6.7 | -14.3 | 14.2 | 3.8 | 45.0* | -1.9
O=[N+]([O-])c1ccc(CSc2nc3ccccc3[nH]2)cc1 | 18.3 | 58.2* | 1.7 | 34.4 | 17.3 | 60.9*
CCCCCCN(C(=O)CCCCCN1C(=O)NC(c2ccc(-c3ccccc3)cc2)C(C(=O)OCc2ccccc2)=C1C)C(C(=O)NCCCC)c1cccc(C(=O)OC)c1 (stereo not given) | nt | -2.7 | -27.7 | 0.6 | 79.0* | 4.1
CCOC(=O)[C@]12CCC=C1N(Cc1ccc3c(c1)OCO3)C(=O)[C@H](CC(=O)N1CCOCC1)C2 | 11.1 | nt | nt | nt | nt | nt
COC(=O)[C@]12CCCCC=C1N(CCc1ccc(OC)c(OC)c1)C(=O)[C@H](CC(=O)N1CCOCC1)C2 | 34.5 | nt | nt | nt | nt | nt
